Assays:
Assay type in all cases: functional, cell-based
CNE = experiment: Cytotoxicity against human CNE1 cells after 48 hrs by MTT assay
Outline: (§1)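 Growth inhibition in nasopharyngeal carcinoma lines (CNE1, CNE2, HONE-1, SUNE-1) and HT-29 colon cells. IC50 values are the mean ± SD of three experiments, with cisplatin as positive control.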

CNE-2 = experiment: Cytotoxicity against human CNE2 cells after 48 hrs by MTT assay; conditions: CNE-2, 48 h; outline: as §1
HONE1 cell line = experiment: Cytotoxicity against human HONE1 cells after 48 hrs by MTT assay; conditions: HONE1, 48 h; outline: as §1
SUNE1 = experiment: Cytotoxicity against human SUNE1 cells after 48 hrs by MTT assay; conditions: SUNE1, 48 h; outline: as §1
HT-29 = experiment: Cytotoxicity against human HT-29 cells after 48 hrs by MTT assay; conditions: HT-29, 48 h; outline: as §1

SMILES | IC50 (CNE) | IC50 (CNE-2) | IC50 (HONE1 cell line) | IC50 (SUNE1) | IC50 (HT-29)
C=C1C(=O)O[C@@H]2[C@@H]3[C@@]4(C=C[C@@]3(C)[C@]3(C4)C(=O)O[C@@H]4[C@H]5C(C)=CC[C@H]5[C@](C)(O)C[C@H](OC(C)=O)[C@H]43)[C@](C)(O)CC[C@@H]12 | > 10 µM | > 10 µM | > 10 µM | > 10 µM | > 10 µM
C=C1C(=O)O[C@@H]2[C@@H]3[C@@]4(C=C[C@@]3(C)[C@]3(C4)C(=O)O[C@@H]4[C@H]5C(C)=CC[C@H]5[C@](C)(O)C[C@H](OC(=O)/C(C)=C/C)[C@H]43)[C@](C)(O)CC[C@@H]12 | > 10 µM | > 10 µM | > 10 µM | > 10 µM | > 10 µM
C=C1C(=O)O[C@@H]2[C@H]3C(C)=CC[C@H]3[C@](C)(O)C[C@H](OC(=O)/C(C)=C/C)[C@@H]12 | 7.9 µM | > 10 µM | 6.5 µM | 3 µM | > 10 µM
C=C1C(=O)O[C@H]2[C@H]1[C@@H](O)C[C@@](C)(O)[C@]13C=C[C@](C)([C@H]21)[C@]1(C3)C(=O)O[C@@H]2[C@H]3C(C)=CC[C@H]3[C@](C)(O)C[C@H](OC(=O)/C(C)=C\C)[C@H]21 | > 10 µM | > 10 µM | > 10 µM | > 10 µM | > 10 µM

From ChEMBL document CHEMBL4330168, “Monomeric and Dimeric Cytotoxic Guaianolide-Type Sesquiterpenoids from the Aerial Parts of Chrysanthemum indicum” (J Nat Prod, 2019)
